In ChEMBL document CHEMBL4004813, “Oscarellin, an Anthranilic Acid Derivative from a Philippine Sponge, Oscarella stillans, as an Inhibitor of Inflammatory Cytokines in Macrophages” (J Nat Prod, 2017) one finds Activity and inhibition data, which are given here for one compound.

The test system of data set [1] is RAW264.7. Kind of data set: Cytotoxicity against mouse RAW264.7 cells assessed as reduction in cell viability up to 100 ug/ml after 24 hrs by MTT assay. Particulars: raw264.7, 24 h. It is filed as cell-based. The essentials:
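RAW 264.7 cells were seeded at 5 × 10^4 per well and exposed 24 h to 0.1, 1, 10, 50 and 100 μg/mL. MTT was then added in full DMEM for 4 h, formazan was dissolved in DMSO, and OD was read at 550 nm.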
(Formazan colour is commonly taken as a measure of viable cells.)

For data set [2], the system named is RAW264.7. The experiment in a line: Anti-inflammatory activity in mouse RAW264.7 cells assessed as reduction in LPS-induced TNFalpha production preincubated for 2 hrs followed by LPS stimulation for 24 hrs by ELISA. It is filed as functional, cell-based. The essentials: (§1)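 RAW 264.7 cells (DMEM, 10% heat-inactivated FBS, 37 °C, 5% CO2) pretreated 2 h with compound at 0.1, 1 or 10 μg/mL, then LPS 1 μg/mL for 24 h. TNF-α and IL-6 in the supernatant measured by sandwich ELISA. Dexamethasone 10 and 20 μM served as reference. Means ± SEM of quintuplicate replicates, one representative experiment.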

Data set [3] relates to RAW264.7. The experiment in a line: Anti-inflammatory activity in mouse RAW264.7 cells assessed as reduction in LPS-induced IL-6 production preincubated for 2 hrs followed by LPS stimulation for 24 hrs by ELISA. It is filed as functional, cell-based. The essentials:
as §1
On the technique in general: In an ELISA, binding on a coated surface is turned into a signal by an enzyme label.

In data set [4] the test system is RAW264.7. Kind of data set: Anti-inflammatory activity in mouse RAW264.7 cells assessed as reduction in LPS-induced NO production up to 10 ug/ml preincubated for 2 hrs followed by LPS stimulation for 24 hrs by Griess assay. Format: functional, cell-based. The essentials: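 RAW 264.7 cells were pretreated 2 h with 0.1–10 μg/mL, then given LPS 1 μg/mL for 24 h. Supernatant was mixed 1:1 with Griess reagent (sulfanilamide in 5% phosphoric acid plus α-naphthylamide) for 15 min at room temperature, and A550 was read. Nitrite served as the NO index. Dexamethasone 10 and 20 μM was the reference. Quintuplicates, mean ± SEM.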
On the technique in general: The Griess reaction detects nitrite, a stable product of nitric oxide.

The species named for a further data set is Homo sapiens. Kind of data set: Inhibition of NF-kB (unknown origin) activation expressed in LPS-stimulated mouse RAW264.7 cells up to 10 ug/ml preincubated for 2 hrs followed by LPS stimulation for 4 hrs by luciferase reporter gene assay. Format: cell-based. The essentials: (§2)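 Cells were plated at 5 × 10^5/mL and transiently cotransfected by lipofection with pGL3-NF-κB-Luc or pGL2-AP-1-Luc plus a normalization plasmid. After 24 h they were pretreated 2 h with the compound (0.1, 1, 10 μg/mL for NF-κB), then given LPS 1 μg/mL for 4 h. Cells were washed in cold PBS, and luciferase was read in the lysates.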

Data set [5] concerns the target Transcription factor p65 (Mus musculus) (UniProt Q04207). The experiment in a line: Inhibition of p65 nuclear translocation in LPS-stimulated mouse RAW264.7 cells preincubated for 2 hrs followed by LPS stimulation for 4 hrs by Western blot method. In outline: (§3)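 Pretreatment was 2 h (0.1, 1, 10 μg/mL), then LPS 1 μg/mL for 4 h. Cytosolic extracts came from a 1500g, 10 min, 4 °C spin and nuclear fractions from 13000g, 10 min, 4 °C. p65, c-Jun and c-Fos were detected by Western blot (8% SDS-PAGE, PVDF, ECL), with β-actin as reprobe control.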

Data set [6] concerns the target T1, NF-kappa-B inhibitor alpha (Mus musculus) (UniProt Q9Z1E3).
T1 sequence (whole entry): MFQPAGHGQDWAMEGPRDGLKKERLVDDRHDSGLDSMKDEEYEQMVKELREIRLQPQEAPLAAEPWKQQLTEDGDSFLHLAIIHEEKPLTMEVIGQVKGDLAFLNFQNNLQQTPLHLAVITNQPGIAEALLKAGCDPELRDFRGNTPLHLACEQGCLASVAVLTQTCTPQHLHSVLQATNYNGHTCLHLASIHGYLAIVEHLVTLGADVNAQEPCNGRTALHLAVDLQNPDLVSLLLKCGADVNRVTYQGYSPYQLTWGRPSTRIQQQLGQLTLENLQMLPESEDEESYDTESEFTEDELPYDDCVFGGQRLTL
The experiment in a line: Inhibition of LPS-induced degradation of IkappaB-alpha in mouse RAW264.7 cells at 10 ug/ml preincubated for 2 hrs followed by LPS stimulation up to 45 mins by Western blot method. It is filed as cell-based. The essentials: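 Cells were pretreated 2 h with 10 μg/mL, then given LPS 1 μg/mL for varying times. IκBα was detected in lysates by Western blot with ECL, using β-actin as internal control. Results are representative of three experiments.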

Data set [7] addresses Transcription factor Jun (Homo sapiens) (UniProt P05412). The experiment in a line: Inhibition of AP-1 (unknown origin) activation expressed in LPS-stimulated mouse RAW264.7 cells preincubated for 2 hrs followed by LPS stimulation for 4 hrs by luciferase reporter gene assay. It is filed as cell-based. The essentials: as §2
Data set [8] addresses Transcription factor Jun (Mus musculus) (UniProt P05627). The experiment in a line: Inhibition of LPS-induced nuclear translocation of AP-1 c-Jun component in mouse RAW264.7 cells up to 10 ug/ml preincubated for 2 hrs followed by LPS stimulation for 4 hrs by Western blot method. It is filed as cell-based. In outline: as §3
Data set [9] has as its system RAW264.7. Kind of data set: Induction of LPS-induced ATF-3 expression in mouse RAW264.7 cells preincubated for 2 hrs followed by LPS stimulation for 4 hrs by Western blot method. It is filed as functional, cell-based. The essentials:
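Cells were pretreated 2 h (0.1–10 μg/mL), then stimulated with LPS 1 μg/mL for 4 h. ATF-3 was detected by Western blot (8% SDS-PAGE, PVDF, ECL) and quantified by densitometry, normalized to β-actin, in arbitrary units. Blots are representative of three experiments.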

Data set [10] concerns RAW264.7. Kind of data set: Anti-inflammatory activity in mouse RAW264.7 cells transfected with ATF-3 shRNA assessed as reduction in LPS-induced TNFalpha production at 10 ug/ml preincubated for 2 hrs followed by LPS stimulation for 24 hrs by ELISA. It is filed as functional, cell-based. In outline: (§4)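 Cells received compound at 10 μg/mL for 2 h, then LPS 1 μg/mL for 24 h. TNF-α and IL-6 in the medium were measured by ELISA and compared with control shRNA cells.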

Data set [11] deals with RAW264.7. The experiment in a line: Anti-inflammatory activity in mouse RAW264.7 cells transfected with ATF-3 shRNA assessed as reduction in LPS-induced IL-6 production at 10 ug/ml preincubated for 2 hrs followed by LPS stimulation for 24 hrs by ELISA. Format: functional, cell-based. The essentials: as §4
For the next data set, the species on record is Mus musculus. Kind of data set: Inhibition of LPS-induced JNK phosphorylation in mouse RAW264.7 cells up to 10 ug/ml preincubated for 2 hrs followed by LPS stimulation for 15 mins by Western blot method. It is filed as cell-based. The essentials: (§5)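 RAW 264.7 cells were preincubated 2 h at 0.1, 1 or 10 μg/mL, then exposed to LPS 1 μg/mL for 15 min. Lysates were resolved on 8% SDS-PAGE, transferred to PVDF and probed for the phosphorylated MAP kinases. Detection was by ECL, with membranes reprobed for β-actin as loading control.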

Data set [12] addresses Mitogen-activated protein kinase 1 and 3 (ERK2 and ERK1) (Mus musculus) (UniProt P63085+Q63844). The experiment in a line: Inhibition of LPS-induced ERK1/2 phosphorylation in mouse RAW264.7 cells up to 10 ug/ml preincubated for 2 hrs followed by LPS stimulation for 15 mins by Western blot method. It is filed as cell-based. In outline: as §5
In data set [13] the target is MAP kinase p38 (Mus musculus) (UniProt P47811+O08911+Q9WUI1+Q9Z1B7). The experiment in a line: Inhibition of LPS-induced MAPK p38 phosphorylation in mouse RAW264.7 cells up to 10 ug/ml preincubated for 2 hrs followed by LPS stimulation for 15 mins by Western blot method. Format: cell-based. In outline:
as §5

For data set [14], the target named is Proto-oncogene c-Fos (Mus musculus) (UniProt P01101). The experiment in a line: Inhibition of LPS-induced nuclear translocation of AP-1 c-Fos component in mouse RAW264.7 cells up to 10 ug/ml preincubated for 2 hrs followed by LPS stimulation for 4 hrs by Western blot method.
Proto-oncogene c-Fos (Mus musculus), sequence (P01101 whole entry, looked up): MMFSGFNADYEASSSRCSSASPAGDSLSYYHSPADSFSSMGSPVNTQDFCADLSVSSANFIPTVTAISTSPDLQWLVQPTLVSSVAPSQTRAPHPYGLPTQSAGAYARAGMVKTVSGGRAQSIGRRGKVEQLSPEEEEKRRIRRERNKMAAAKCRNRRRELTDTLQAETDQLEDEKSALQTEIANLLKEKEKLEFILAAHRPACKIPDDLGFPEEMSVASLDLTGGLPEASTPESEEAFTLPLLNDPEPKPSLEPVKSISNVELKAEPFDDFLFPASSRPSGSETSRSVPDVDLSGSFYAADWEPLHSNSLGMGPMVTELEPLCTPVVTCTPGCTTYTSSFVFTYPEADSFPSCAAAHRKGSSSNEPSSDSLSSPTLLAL

Activity calls are given as the source filed them. The calls are words filed in the database; no cut-off is given here.

Transcription factor Jun (Mus musculus), sequence (P05627 whole entry): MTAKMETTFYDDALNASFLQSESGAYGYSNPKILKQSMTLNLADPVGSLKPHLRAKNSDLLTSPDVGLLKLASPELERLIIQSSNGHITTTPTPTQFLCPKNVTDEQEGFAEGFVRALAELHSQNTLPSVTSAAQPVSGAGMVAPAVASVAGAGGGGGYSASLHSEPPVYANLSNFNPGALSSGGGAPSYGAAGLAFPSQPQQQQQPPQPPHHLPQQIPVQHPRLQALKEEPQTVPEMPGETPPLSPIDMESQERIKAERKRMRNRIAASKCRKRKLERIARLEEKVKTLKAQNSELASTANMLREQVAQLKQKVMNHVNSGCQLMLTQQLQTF
Transcription factor p65 (Mus musculus), sequence (Q04207 whole entry): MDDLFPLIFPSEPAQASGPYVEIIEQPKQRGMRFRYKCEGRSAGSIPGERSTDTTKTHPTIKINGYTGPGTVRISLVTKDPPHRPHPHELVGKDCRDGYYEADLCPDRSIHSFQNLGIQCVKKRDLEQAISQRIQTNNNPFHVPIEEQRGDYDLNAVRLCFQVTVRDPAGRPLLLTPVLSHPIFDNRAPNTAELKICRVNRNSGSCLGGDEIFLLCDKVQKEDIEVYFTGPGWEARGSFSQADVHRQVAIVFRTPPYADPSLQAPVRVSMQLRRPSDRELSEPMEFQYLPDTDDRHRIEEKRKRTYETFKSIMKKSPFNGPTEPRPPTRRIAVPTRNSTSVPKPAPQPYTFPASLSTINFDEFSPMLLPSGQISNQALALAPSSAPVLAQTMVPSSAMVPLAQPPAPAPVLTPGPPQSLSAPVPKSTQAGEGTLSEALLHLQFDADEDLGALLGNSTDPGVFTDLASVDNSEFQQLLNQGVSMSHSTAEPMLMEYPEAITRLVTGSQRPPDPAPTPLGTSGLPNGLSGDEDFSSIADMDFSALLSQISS
Mitogen-activated protein kinase 1 and 3 (ERK2 and ERK1) (Mus musculus), sequence (P63085 whole entry, looked up): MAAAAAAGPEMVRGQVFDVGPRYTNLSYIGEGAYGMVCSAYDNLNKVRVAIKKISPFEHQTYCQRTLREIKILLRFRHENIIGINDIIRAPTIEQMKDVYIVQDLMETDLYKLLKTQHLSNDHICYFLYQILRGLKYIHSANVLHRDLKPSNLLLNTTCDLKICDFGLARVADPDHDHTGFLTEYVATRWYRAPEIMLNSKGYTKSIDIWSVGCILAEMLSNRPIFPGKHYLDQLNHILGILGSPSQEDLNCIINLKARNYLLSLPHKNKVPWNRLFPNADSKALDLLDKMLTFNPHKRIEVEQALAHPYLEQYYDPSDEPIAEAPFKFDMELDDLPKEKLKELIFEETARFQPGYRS
Mitogen-activated protein kinase 1 and 3 (ERK2 and ERK1) (Mus musculus), sequence (Q63844 whole entry, looked up): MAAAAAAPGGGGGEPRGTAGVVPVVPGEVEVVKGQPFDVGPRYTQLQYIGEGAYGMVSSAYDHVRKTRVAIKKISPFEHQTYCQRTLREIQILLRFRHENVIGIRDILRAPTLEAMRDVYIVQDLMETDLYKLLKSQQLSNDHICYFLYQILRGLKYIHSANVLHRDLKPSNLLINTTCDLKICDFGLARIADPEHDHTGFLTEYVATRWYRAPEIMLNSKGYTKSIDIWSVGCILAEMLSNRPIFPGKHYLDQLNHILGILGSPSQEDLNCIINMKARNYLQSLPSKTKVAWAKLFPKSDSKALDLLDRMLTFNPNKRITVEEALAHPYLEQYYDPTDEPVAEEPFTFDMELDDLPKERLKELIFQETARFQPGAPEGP
Transcription factor Jun (Homo sapiens), sequence (P05412 whole entry): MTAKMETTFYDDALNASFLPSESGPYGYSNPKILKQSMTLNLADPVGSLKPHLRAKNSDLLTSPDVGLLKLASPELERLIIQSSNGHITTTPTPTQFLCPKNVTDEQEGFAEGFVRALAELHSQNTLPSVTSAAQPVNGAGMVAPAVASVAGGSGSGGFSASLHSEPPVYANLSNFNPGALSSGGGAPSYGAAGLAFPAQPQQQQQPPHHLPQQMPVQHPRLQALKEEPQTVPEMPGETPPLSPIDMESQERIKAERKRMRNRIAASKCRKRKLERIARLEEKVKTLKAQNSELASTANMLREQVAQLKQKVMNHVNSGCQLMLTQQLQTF

Take `NCCCOc1cccc(C(=O)O)c1N`: the Activity result in the data set on RAW264.7 [1] was “Non-Toxic”; with RAW264.7 [2], “Dose-dependent effect”; in the data set on RAW264.7 [3], “Dose-dependent effect”. In addition, the outcome in the data set on RAW264.7 [4], in the data set on RAW264.7 [10] and with RAW264.7 [11] was inactive. Besides, the inhibition result (in the data set filed under Homo sapiens; in data set [6]; in data set [8]; in the data set filed under Mus musculus; in data set [12]; in data set [14]) was “Active” in each case. For the same compound, the inhibition entry in [5] and in [7] was “Dose-dependent effect” in each case. The result in the data set on RAW264.7 [9] was Active. In data set [13], the inhibition entry is “inactive”.
